Reference: ChEMBL document CHEMBL5058577, “EUbOPEN Chemogenomics Library 2 (Multiplex)” (2022)

System: Fibroblast
Test: Multiplex assay against human fibroblast
Format: toxicity, cell-based
How it was run: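 Imaging took place on a CQ1 microscope at 37°C and 5% CO2 once compound had been added to live cells stained at seeding with Hoechst33342, BioTracker Green Microtubule Cytoskeleton Dye, MitoTracker Red and Annexin V Alexa Fluor 680. CellPathfinder machine-learning gating classed cells as Hoechst high-intensity objects or normal cells, classed normal cells as having healthy, pyknosed or fragmented nuclei, and classed pyknosed cells as mitotic or apoptotic. Tubulin, mitochondrial-mass and membrane-permeability phenotypes are per cents of the healthy-nucleus cells.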

[1] = 12 h, 1 µM, compound concentration 1 uM, replicate 1
[2] = 12 h, 1 µM, compound concentration 1 uM, replicate 2
[3] = 12 h, 10 µM, compound concentration 10 uM, replicate 1
[4] = 12 h, 10 µM, compound concentration 10 uM, replicate 2
[5] = 24 h, 1 µM, compound concentration 1 uM, replicate 1
[6] = 24 h, 1 µM, compound concentration 1 uM, replicate 2
[7] = 24 h, 10 µM, compound concentration 10 uM, replicate 1
[8] = 24 h, 10 µM, compound concentration 10 uM, replicate 2
[9] = 48 h, 1 µM, compound concentration 1 uM, replicate 1
[10] = 48 h, 1 µM, compound concentration 1 uM, replicate 2
[11] = 48 h, 10 µM, compound concentration 10 uM, replicate 1
[12] = 48 h, 10 µM, compound concentration 10 uM, replicate 2

How did the “Population Apoptotic (%)” value [1] turn out when `CC1(COc2ccc3c(c2)ncn3-c2ccc3cccc(N4CCC(N)CC4)c3n2)COC1` [CRENOLANIB] was run?
Its value is 61%.

And the “Population Fragmented Nuclei (%)” value [1]?
Its value is 27%.

And the “Population Healthy Nuclei (%)” value [1]?
The value was 60%.

What about the “Population Hoechst High Intensity Objects (%)” value [1] of the same compound?
The value was 2%.

And the “Population Membrane Permeable-Phenotype (%)” value [1]?
Its value is 0%.

What about the “Population Mitochondria Different-Phenotype (%)” value [1] of the same compound?
The value was 4%.

And the “Population Mitotic Cells (%)” value [1]?
The value was 38%.

And the “Population Normal (%)” value [1]?
Its value is 97%.

And the “Population Pyknosed Nuclei (%)” value [1]?
The value was 12%.

What about the “Population Tubulin-Different-Phenotype (%)” value [1] of the same compound?
The value was 48%.

What about the “Population Apoptotic (%)” value [2] of the same compound?
The value was 18%.

What about the “Population Fragmented Nuclei (%)” value [2] of the same compound?
The value was 33%.

And the “Population Healthy Nuclei (%)” value [2]?
Its value is 47%.

What about the “Population Hoechst High Intensity Objects (%)” value [2] of the same compound?
The value was 4%.

And the “Population Membrane Permeable-Phenotype (%)” value [2]?
Its value is 7%.

What about the “Population Mitochondria Different-Phenotype (%)” value [2] of the same compound?
Its value is 9%.

What about the “Population Mitotic Cells (%)” value [2] of the same compound?
The value was 81%.

And the “Population Normal (%)” value [2]?
The value was 95%.

And the “Population Pyknosed Nuclei (%)” value [2]?
The value was 18%.

What about the “Population Tubulin-Different-Phenotype (%)” value [2] of the same compound?
The value was 67%.

What about the “Population Apoptotic (%)” value [3] of the same compound?
The value was 33%.

What about the “Population Fragmented Nuclei (%)” value [3] of the same compound?
Its value is 21%.

What about the “Population Healthy Nuclei (%)” value [3] of the same compound?
The value was 48%.

What about the “Population Hoechst High Intensity Objects (%)” value [3] of the same compound?
The value was 4%.

And the “Population Membrane Permeable-Phenotype (%)” value [3]?
Its value is 2%.

What about the “Population Mitochondria Different-Phenotype (%)” value [3] of the same compound?
Its value is 6%.

What about the “Population Mitotic Cells (%)” value [3] of the same compound?
Its value is 66%.

What about the “Population Normal (%)” value [3] of the same compound?
Its value is 95%.

What about the “Population Pyknosed Nuclei (%)” value [3] of the same compound?
Its value is 30%.

What about the “Population Tubulin-Different-Phenotype (%)” value [3] of the same compound?
Its value is 43%.

What about the “Population Apoptotic (%)” value [4] of the same compound?
Its value is 34%.

And the “Population Fragmented Nuclei (%)” value [4]?
Its value is 29%.

And the “Population Healthy Nuclei (%)” value [4]?
The value was 40%.

And the “Population Hoechst High Intensity Objects (%)” value [4]?
Its value is 13%.

And the “Population Membrane Permeable-Phenotype (%)” value [4]?
Its value is 6%.

What about the “Population Mitochondria Different-Phenotype (%)” value [4] of the same compound?
Its value is 9%.

What about the “Population Mitotic Cells (%)” value [4] of the same compound?
Its value is 65%.

And the “Population Normal (%)” value [4]?
The value was 86%.

And the “Population Tubulin-Different-Phenotype (%)” value [4]?
The value was 48%.

And the “Population Apoptotic (%)” value [5]?
The value was 92%.

What about the “Population Fragmented Nuclei (%)” value [5] of the same compound?
The value was 29%.

And the “Population Healthy Nuclei (%)” value [5]?
Its value is 60%.

And the “Population Hoechst High Intensity Objects (%)” value [5]?
The value was 0%.

And the “Population Membrane Permeable-Phenotype (%)” value [5]?
Its value is 0%.

What about the “Population Mitochondria Different-Phenotype (%)” value [5] of the same compound?
The value was 9%.

What about the “Population Mitotic Cells (%)” value [5] of the same compound?
The value was 7%.

What about the “Population Normal (%)” value [5] of the same compound?
The value was 99%.

And the “Population Pyknosed Nuclei (%)” value [5]?
Its value is 9%.

What about the “Population Tubulin-Different-Phenotype (%)” value [5] of the same compound?
The value was 61%.

What about the “Population Apoptotic (%)” value [6] of the same compound?
The value was 50%.

And the “Population Fragmented Nuclei (%)” value [6]?
The value was 41%.

And the “Population Healthy Nuclei (%)” value [6]?
Its value is 48%.

And the “Population Hoechst High Intensity Objects (%)” value [6]?
The value was 1%.

What about the “Population Membrane Permeable-Phenotype (%)” value [6] of the same compound?
The value was 4%.

And the “Population Mitotic Cells (%)” value [6]?
Its value is 50%.

What about the “Population Normal (%)” value [6] of the same compound?
The value was 98%.

And the “Population Pyknosed Nuclei (%)” value [6]?
The value was 10%.

And the “Population Tubulin-Different-Phenotype (%)” value [6]?
The value was 63%.

What about the “Population Apoptotic (%)” value [7] of the same compound?
Its value is 36%.

What about the “Population Fragmented Nuclei (%)” value [7] of the same compound?
The value was 23%.

And the “Population Healthy Nuclei (%)” value [7]?
The value was 51%.

And the “Population Hoechst High Intensity Objects (%)” value [7]?
Its value is 16%.

What about the “Population Membrane Permeable-Phenotype (%)” value [7] of the same compound?
The value was 0%.

And the “Population Mitochondria Different-Phenotype (%)” value [7]?
Its value is 8%.

And the “Population Mitotic Cells (%)” value [7]?
Its value is 63%.

What about the “Population Normal (%)” value [7] of the same compound?
Its value is 83%.

And the “Population Pyknosed Nuclei (%)” value [7]?
Its value is 24%.

And the “Population Tubulin-Different-Phenotype (%)” value [7]?
The value was 23%.

What about the “Population Apoptotic (%)” value [8] of the same compound?
The value was 34%.

And the “Population Fragmented Nuclei (%)” value [8]?
Its value is 25%.

What about the “Population Healthy Nuclei (%)” value [8] of the same compound?
Its value is 46%.

What about the “Population Hoechst High Intensity Objects (%)” value [8] of the same compound?
The value was 17%.

What about the “Population Membrane Permeable-Phenotype (%)” value [8] of the same compound?
Its value is 6%.

What about the “Population Mitochondria Different-Phenotype (%)” value [8] of the same compound?
Its value is 6%.

What about the “Population Mitotic Cells (%)” value [8] of the same compound?
Its value is 65%.

What about the “Population Normal (%)” value [8] of the same compound?
Its value is 82%.

And the “Population Pyknosed Nuclei (%)” value [8]?
Its value is 28%.

What about the “Population Tubulin-Different-Phenotype (%)” value [8] of the same compound?
The value was 38%.

What about the “Population Apoptotic (%)” value [9] of the same compound?
Its value is 75%.

And the “Population Fragmented Nuclei (%)” value [9]?
Its value is 32%.

And the “Population Healthy Nuclei (%)” value [9]?
Its value is 60%.

And the “Population Hoechst High Intensity Objects (%)” value [9]?
The value was 1%.

What about the “Population Membrane Permeable-Phenotype (%)” value [9] of the same compound?
Its value is 0%.

What about the “Population Mitochondria Different-Phenotype (%)” value [9] of the same compound?
The value was 8%.

What about the “Population Mitotic Cells (%)” value [9] of the same compound?
The value was 25%.

What about the “Population Normal (%)” value [9] of the same compound?
The value was 98%.

And the “Population Pyknosed Nuclei (%)” value [9]?
Its value is 7%.

What about the “Population Tubulin-Different-Phenotype (%)” value [9] of the same compound?
The value was 55%.

What about the “Population Apoptotic (%)” value [10] of the same compound?
The value was 20%.

What about the “Population Fragmented Nuclei (%)” value [10] of the same compound?
The value was 44%.

And the “Population Healthy Nuclei (%)” value [10]?
Its value is 44%.

What about the “Population Hoechst High Intensity Objects (%)” value [10] of the same compound?
The value was 0%.

What about the “Population Membrane Permeable-Phenotype (%)” value [10] of the same compound?
Its value is 5%.

And the “Population Mitochondria Different-Phenotype (%)” value [10]?
Its value is 7%.

What about the “Population Mitotic Cells (%)” value [10] of the same compound?
The value was 80%.

And the “Population Normal (%)” value [10]?
The value was 99%.

And the “Population Pyknosed Nuclei (%)” value [10]?
The value was 12%.

And the “Population Tubulin-Different-Phenotype (%)” value [10]?
Its value is 74%.

And the “Population Apoptotic (%)” value [11]?
Its value is 42%.

What about the “Population Fragmented Nuclei (%)” value [11] of the same compound?
Its value is 16%.

And the “Population Healthy Nuclei (%)” value [11]?
The value was 62%.

What about the “Population Hoechst High Intensity Objects (%)” value [11] of the same compound?
Its value is 24%.

And the “Population Membrane Permeable-Phenotype (%)” value [11]?
The value was 1%.

And the “Population Mitochondria Different-Phenotype (%)” value [11]?
Its value is 6%.

What about the “Population Mitotic Cells (%)” value [11] of the same compound?
Its value is 57%.

What about the “Population Normal (%)” value [11] of the same compound?
Its value is 75%.

And the “Population Pyknosed Nuclei (%)” value [11]?
Its value is 21%.

And the “Population Tubulin-Different-Phenotype (%)” value [11]?
The value was 23%.

And the “Population Apoptotic (%)” value [12]?
The value was 37%.

What about the “Population Fragmented Nuclei (%)” value [12] of the same compound?
Its value is 23%.

What about the “Population Healthy Nuclei (%)” value [12] of the same compound?
Its value is 42%.

And the “Population Hoechst High Intensity Objects (%)” value [12]?
The value was 21%.

What about the “Population Mitotic Cells (%)” value [12] of the same compound?
Its value is 62%.

What about the “Population Normal (%)” value [12] of the same compound?
Its value is 78%.

What about the “Population Pyknosed Nuclei (%)” value [12] of the same compound?
Its value is 33%.

And the “Population Tubulin-Different-Phenotype (%)” value [12]?
The value was 27%.
